Screens as filed in PubChem BioAssay.
A selection: hits, their analogues and other compounds. The true share with any hit is near 2.3%.
ABCG2 block: inhibitors of human ABCG2 transporter, ABCB1 counter-screen; IgMXP3 cells, JC-1 efflux, flow cytometry; inhibition, % at 6.6 µM; 190,000 compounds, 0.1% hits; AID 1325;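 active = inhibition above 80%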
Target sequence (Q9UNQ0 whole entry, looked up): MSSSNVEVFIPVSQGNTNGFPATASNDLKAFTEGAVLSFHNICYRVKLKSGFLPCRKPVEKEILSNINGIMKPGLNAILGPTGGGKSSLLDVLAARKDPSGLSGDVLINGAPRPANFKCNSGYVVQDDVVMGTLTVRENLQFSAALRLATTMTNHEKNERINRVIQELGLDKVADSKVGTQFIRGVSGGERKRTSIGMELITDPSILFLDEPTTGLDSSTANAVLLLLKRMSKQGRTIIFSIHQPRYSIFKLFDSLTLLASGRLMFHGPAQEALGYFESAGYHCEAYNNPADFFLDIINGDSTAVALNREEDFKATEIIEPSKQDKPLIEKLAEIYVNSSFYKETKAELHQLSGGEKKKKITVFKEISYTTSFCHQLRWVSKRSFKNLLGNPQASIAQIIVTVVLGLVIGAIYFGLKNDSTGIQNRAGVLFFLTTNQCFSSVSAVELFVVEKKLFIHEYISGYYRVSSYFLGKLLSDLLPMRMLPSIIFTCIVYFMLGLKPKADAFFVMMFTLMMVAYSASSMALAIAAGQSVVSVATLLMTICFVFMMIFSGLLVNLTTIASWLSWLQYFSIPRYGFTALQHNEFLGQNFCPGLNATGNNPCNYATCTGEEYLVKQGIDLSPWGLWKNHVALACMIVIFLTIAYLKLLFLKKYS
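System: two drug-resistant human cell lines, ABCG2 and ABCB1; controls: nicardipine high and DMSO low controls; times: 10 min exposure at 25 °C with rotation, no wash; detection: flow cytometry of retained JC-1 fluorescence; read-out basis: percent efflux inhibition, scaled nicardipine 100% to DMSO 0%; doses: one concentration, 6.6 µM final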
MEKK2mut PB1 HTS: signal of MEK5 binding to mutant human MEKK2 PB1 domain | bead flow cytometry, Alexa488-MEK5 binding to MEKK2 mutant | percent response, % at 10 µM | 290,000 compounds, 0.35% hits; in the data active = percent response above about 24%, passing the limit was not always enough
MEKK3 PB1 HTS: MEKK3-MEK5 PB1 interaction, increase or decrease; binding response (% of control), % at 10 µM; bead-based flow cytometry, Alexa488-MEK5 binding to MEKK3; actives lie on both sides; 0 = blocked by unlabeled MEK5, 100 = vehicle; 290,000 compounds, 1.4% hits; Q99759;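 active = binding response more than 3 SD above or below the average of its plate-row segment, actives on both sides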;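 also: Alexa488 bead fluorescence after subtracting the streptavidin-only scavenger bead signal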
MEKK2wt PB1 HTS: raises or lowers MEK5 binding to wildtype human MEKK2 PB1 domain; Q9Y2U5; bead flow cytometry, Alexa488-MEK5 binding to MEKK2 WT; actives lie on both sides; binding response (% of control), % at 10 µM; 290,000 compounds, 1.1% hits; in the data active = binding response below about 67% or above about 130%
ABCB1 block: inhibitors of human ABCB1 transporter, ABCG2 counter-screen; 190,000 compounds, 0.067% hits; CCRF-Adr cells, JC-1 efflux, flow cytometry; inhibition, % at 6.6 µM; AID 1326; in the data active = inhibition above about 40%;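 also: higher value means more JC-1 retained so stronger ABCB1 efflux block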
MEKK2wt confirm: raises or lowers MEK5 binding to wildtype human MEKK2, retest. shares compounds with MEKK3 PB1 HTS. bead flow cytometry, Alexa488-MEK5 binding to MEKK2 WT; actives lie on both sides. binding response (% of control), % at 10 µM. 5,900 compounds, 2.4% hits. AID 1892; in the data active = binding response below about 16% or above about 210%; inactive = in between
MEKK2mut confirm: signal of MEK5 binding to mutant human MEKK2, retest; shares compounds with MEKK3 PB1 HTS; percent response, % at 10 µM; bead flow cytometry, Alexa488-MEK5 binding to MEKK2 mutant; 5,900 compounds, 2% hits; in the data active = percent response mostly above about 71%, no sharp cut-off; inactive = mostly below about 38%;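 also: higher means compound restores mutant binding toward wildtype level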
MEKK3-MEK5 inh: MEKK3-MEK5 PB1 inhibition, single concentration confirmation; shares compounds with MEKK3 PB1 HTS; bead flow cytometry, Alexa488-MEK5 binding to MEKK3; hits give low values; binding response (% of control), % at 10 µM; 5,900 compounds, 1.8% hits; AID 1894;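 active = binding response below 72% of control, or above a set upper limit, though filed actives all read lower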;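 also: lower values mean stronger disruption of MEK5 binding to MEKK3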
Each line names hits and unclear results; the compound was inactive in the other large screens (follow-up assays come after a bar, where shown); ! = a repeat was not active; [ ] = remark or other dose.

CCOc1ccc(C(C#N)N2CCOCC2)cc1OC (configuration not stated)	MEKK3 PB1 HTS 2.0[inhibitor], MEKK2wt PB1 HTS 2.0[inhibitor] | MEKK2wt confirm inactive | MEKK2mut confirm inactive | MEKK3-MEK5 inh inactive
CSc1cccc(NC(=S)Nc2ccc(F)cc2)c1	none (no result: ABCG2 block, ABCB1 block)
C/C(=N\NC(=O)c1ccc(Cl)c(S(=O)(=O)Nc2ccccc2Cl)c1)c1ccncc1	MEKK3 PB1 HTS 145 | MEKK2wt confirm inactive | MEKK2mut confirm inactive | MEKK3-MEK5 inh inactive
COc1cc(/C=C2\C(=N)N3N=C(S(C)(=O)=O)SC3=NC2=O)ccc1OS(=O)(=O)c1ccc(C)cc1	none (no result: ABCG2 block, ABCB1 block)
COCCCN1CN(S(=O)(=O)c2ccc(Cl)cc2)c2nc3ccccc3nc21	none
COC(=O)[C@@H](NCc1cccc(CN[C@H](C(=O)OC)c2ccccc2)c1)c1ccccc1	MEKK2wt PB1 HTS 163 (no result: ABCG2 block, ABCB1 block) | MEKK2wt confirm inactive | MEKK2mut confirm inactive | MEKK3-MEK5 inh inactive
NC(=O)COC(=O)c1cc(-c2cccs2)nn1-c1ccccc1	MEKK3 PB1 HTS 136 | MEKK2wt confirm inactive | MEKK2mut confirm inactive | MEKK3-MEK5 inh inactive
O=C(/C=C/c1ccccc1)NC(NC(=S)Nc1cccc(O)c1)C(Cl)(Cl)Cl (configuration not stated)	MEKK2wt PB1 HTS 139.0 | MEKK2wt confirm inactive | MEKK2mut confirm inactive | MEKK3-MEK5 inh inactive
Fc1cccc(NC(=S)NCCCN2CCOCC2)c1	none
Cc1cccnc1NC(=O)CSc1nnc(CNC(=O)c2cccc([N+](=O)[O-])c2)n1C	none (no result: ABCG2 block, ABCB1 block)
CCOC(=O)N1CCN(C(=O)C2CCC(=O)N(CCCc3ccccc3)C2)CC1 (configuration not stated)	none (no result: ABCG2 block, ABCB1 block)
CC(CNC(=O)CCn1ccc2cc(S(=O)(=O)N3CCCC3)ccc21)c1ccccc1 (configuration not stated)	none (no result: ABCG2 block, ABCB1 block)
CNS(=O)(=O)c1ccc2c(c1)NC(=O)C1CCCN21 (configuration not stated)	MEKK3 PB1 HTS 153 | MEKK2wt confirm inactive | MEKK2mut confirm inactive | MEKK3-MEK5 inh inactive
O=C(COC(=O)C1(c2cccc(F)c2)CCCC1)NCc1ccc2c(c1)OCO2	MEKK3 PB1 HTS 132 | MEKK2wt confirm inactive | MEKK2mut confirm inactive | MEKK3-MEK5 inh inactive
O=C(CCOc1ccccc1)Nc1cccc(S(=O)(=O)Nc2ccccc2Cl)c1	MEKK3 PB1 HTS 151.0 | MEKK2wt confirm inactive | MEKK2mut confirm inactive | MEKK3-MEK5 inh inactive
CSc1cccc(NC(=O)CC2Oc3ccccc3NC2=O)c1 (configuration not stated)	none (no result: ABCG2 block, ABCB1 block)
CCOc1ccc(CCNC(=O)C2CCCN(c3ncnc4c3nc3n4CCCCC3)C2)cc1 (configuration not stated)	none (no result: ABCG2 block, ABCB1 block)
COC(=O)CCC(=O)OC1(C)C(=O)C2=CN(Cc3ccc4c(c3)OCO4)C(c3ccc(OC)cc3)=CC2=C(Br)C1=O (configuration not stated)	MEKK2mut PB1 HTS 53 (no result: ABCG2 block, MEKK2wt PB1 HTS, ABCB1 block) | MEKK2wt confirm inactive | MEKK2mut confirm inactive | MEKK3-MEK5 inh inactive
COCCOC(=O)c1c(C)oc2ccc(NS(=O)(=O)c3ccccc3)cc12	none
Fc1ccccc1N1CCN(C(c2ccncc2)c2nnnn2C2CCCC2)CC1 (configuration not stated)	MEKK3 PB1 HTS 77[inhibitor] | MEKK2wt confirm inactive | MEKK2mut confirm inactive | MEKK3-MEK5 inh inactive
CCOC(=O)CC(NS(=O)(=O)c1ccc(OC)c(OC)c1)c1cccc([N+](=O)[O-])c1 (configuration not stated)	none
COc1cc(OC)c(OC)cc1CN1CCN(S(=O)(=O)c2ccc(F)cc2)CC1	MEKK3 PB1 HTS 122 | MEKK2wt confirm inactive | MEKK2mut confirm inactive | MEKK3-MEK5 inh inactive
COc1ccc(-c2nnc3ccc(SCC(=O)Nc4nccs4)nn23)cc1OC	MEKK3 PB1 HTS 128 | MEKK2wt confirm inactive | MEKK2mut confirm inactive | MEKK3-MEK5 inh inactive
Cc1csc(C(C)NC(=O)c2ccc(OC3CCN(CCc4ccccc4)CC3)cc2)n1 (configuration not stated)	none (no result: ABCG2 block, ABCB1 block)
O=C(O)CNS(=O)(=O)/C=C/c1ccccc1	none
Cc1[nH]c2ccccc2c1C(=O)C(=O)NC1CC1	none (no result: ABCG2 block, ABCB1 block)
N=C1CCCN1CC(=O)c1ccc(Br)cc1	MEKK3 PB1 HTS 143 | MEKK2wt confirm inactive | MEKK2mut confirm inactive | MEKK3-MEK5 inh inactive
CN(C)CC(CCC(CN(C)C)C(O)(c1ccccc1)c1ccccc1)C(O)(c1ccccc1)c1ccccc1 (configuration not stated)	MEKK2wt PB1 HTS 149 (no result: ABCG2 block, ABCB1 block) | MEKK2wt confirm inactive | MEKK2mut confirm inactive | MEKK3-MEK5 inh inactive
COc1ccc(NC(=O)c2sc3nc(Cc4ccccc4)cc(C(F)(F)F)c3c2N)cc1OC	MEKK3 PB1 HTS 159 | MEKK2wt confirm inactive | MEKK2mut confirm inactive | MEKK3-MEK5 inh 35
O=C(Nc1ccccc1N1CCOCC1)c1cccc(Oc2ccccc2)c1	none (no result: ABCG2 block, ABCB1 block)
COc1cc(CNC(=O)c2ccccc2NC(=O)C2=C(C)OCCS2)cc(OC)c1OC	none (no result: ABCG2 block, ABCB1 block)
CCOC(=O)c1c(NC(=O)c2ccc(C)cc2)sc2c1CC(C)(C)NC2(C)C	MEKK2wt PB1 HTS 138.0 | MEKK2wt confirm inactive | MEKK2mut confirm inactive | MEKK3-MEK5 inh inactive
CSc1cccc(NC(=S)NCCCN2CCN(c3ccc(F)cc3)CC2)c1	MEKK2wt PB1 HTS 142 | MEKK2wt confirm inactive | MEKK2mut confirm inactive | MEKK3-MEK5 inh inactive
CN1C(C(=O)NCc2cccc(C(F)(F)F)c2)CC2Cn3c(nc4ccccc43)C21 (configuration not stated)	MEKK3 PB1 HTS 51.0[inhibitor] (no result: ABCG2 block, ABCB1 block) | MEKK2wt confirm inactive | MEKK2mut confirm inactive | MEKK3-MEK5 inh inactive
CCOc1c(C)cc(-c2ncccc2O)cc1C	MEKK3 PB1 HTS 130.0! | MEKK2wt confirm inactive | MEKK2mut confirm inactive | MEKK3-MEK5 inh inactive
COC(=O)N1C(=O)[C@@](c2ccccc2)(C(C)C)N1C(=O)OC	none (no result: ABCG2 block, ABCB1 block)
CC(C(=O)NCCCc1ccccc1)n1cccc1C(=O)c1ccccc1 (configuration not stated)	none (no result: ABCG2 block, ABCB1 block)
Cc1ccc2[nH]c(C(=O)N3CCN(c4cccc(Cl)c4)CC3)cc2c1	none (no result: ABCG2 block, ABCB1 block)
Cc1ccc2nc(NS(=O)(=O)c3cn(C)nc3C)sc2c1	none (no result: ABCG2 block, ABCB1 block)
CC(C)(C)c1cc(NCCCn2ccnc2)n2ncc(-c3ccc(Cl)cc3)c2n1	MEKK2mut PB1 HTS 37.0, MEKK2wt PB1 HTS 157.0 | MEKK2wt confirm inactive | MEKK2mut confirm inactive | MEKK3-MEK5 inh inactive
